Bioassay records as filed in PubChem BioAssay.
In the library only some 3.5% were active in any assay of this set; here they are far more common.
RGS4 inh: inhibitors of human RGS4; HEK293 M3R/RGS4 inducible, Fluo-4 calcium flux; stronger effect = higher value; triggered by carbachol at its EC20; B-score at 10 µM; hit rate 0.45% among 310,000; AID 463165;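 active = B-score, a plate-corrected calcium signal, over three deviations above library mean, with baseline fluorescence within five deviations of library mean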;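 also: RGS4 expression induced by doxycycline in cells with stable M3 receptor; B-score is computed from the integrated fluorescence ratio over baseline after carbachol; higher B-score means a larger calcium signal and so more RGS4 inhibition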
Target sequence (P49798 whole entry, looked up): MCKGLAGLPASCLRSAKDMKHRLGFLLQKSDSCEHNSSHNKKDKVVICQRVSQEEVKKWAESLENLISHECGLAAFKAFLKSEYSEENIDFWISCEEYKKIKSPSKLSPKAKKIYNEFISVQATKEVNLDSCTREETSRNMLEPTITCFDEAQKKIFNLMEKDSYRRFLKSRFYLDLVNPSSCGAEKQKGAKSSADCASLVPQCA
RGS4 act: RGS4 potentiation or activation; B-score at 10 µM; HEK293 M3R/inducible RGS4, carbachol calcium flux Fluo4; stronger effect = lower value; hit rate 0.92% among 310,000;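 active = B-score of the integrated calcium signal more than 4 SD below the library mean, with starting fluorescence not abnormally high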;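 also: negative B-score means reduced calcium response which marks RGS4 activation or potentiation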
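Assay system: HEK293 FlpIn-TREx cells, stable M3R, doxycycline-inducible RGS4 / Probe or stimulus: carbachol, ECmax concentration / Times: overnight RGS4 induction, 30 min dye load 37 °C, 20 min compound RT / Signal: kinetic calcium fluorescence imaging with Fluo4-AM dye, 2 µM / Measure: Agonist-evoked peak-minus-minimum fluorescence over baseline, integrated ratio, B score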
MrgX1 allo act: human MrgX1 positive allosteric modulation, primary screen; hit rate 0.63% among 310,000; B-score at 10 µM; MrgX1-HEK293, Fluo-4 calcium flux, FDSS; stronger effect = higher value;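 active = plate-corrected calcium response at least 3 library SD above typical, normal starting fluorescence, not activating the receptor alone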;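 also: compound read alongside a low EC10 to EC30 dose of BAM8-22 agonist; peak minus trough fluorescence over baseline measured at the second addition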
Target sequence (Q96LB2 whole entry, looked up): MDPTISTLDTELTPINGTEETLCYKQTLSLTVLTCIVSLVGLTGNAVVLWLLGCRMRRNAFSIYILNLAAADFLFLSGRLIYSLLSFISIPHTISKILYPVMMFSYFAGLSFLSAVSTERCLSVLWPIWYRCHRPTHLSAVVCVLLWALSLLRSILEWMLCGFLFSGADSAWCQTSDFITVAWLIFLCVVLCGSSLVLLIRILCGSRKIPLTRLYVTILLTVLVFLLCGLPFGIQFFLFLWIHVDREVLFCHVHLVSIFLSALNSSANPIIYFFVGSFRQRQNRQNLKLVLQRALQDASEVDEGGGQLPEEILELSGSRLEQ
MrgX1 antag: blocks BAM8-22 activation of human MrgX1 receptor | Q96LB2 | MRGX1-HEK293 calcium flux, Fluo-4, BAM8-22 antagonism; stronger effect = lower value | B-score at 10 µM | hit rate 1.3% among 310,000 | AID 588676;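 active = calcium-response B-score plate-corrected more than 3 library SD below zero, starting fluorescence within 5 deviations, no agonist response on first addition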;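 also: peak minus trough fluorescence over baseline after final BAM8-22 challenge near maximal dose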
MrgX1 agonist: agonists of human MrgX1 receptor. hit rate 0.44% among 310,000. B-score at 10 µM. Q96LB2. MrgX1-HEK293 cells, Fluo-4 calcium fluorescence, agonist mode; stronger effect = higher value. AID 588627;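 active = calcium response B-score plate-corrected fluorescence ratio at least 3 library SD, with starting fluorescence B-score inside 5 SD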
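System: HEK293 cells stably expressing human MrgX1 receptor; Dosing: test compound in the initial addition of three; Schedule: overnight plating, then 30 min 37 °C plus 30 min room-temperature dye loading; Detection: kinetic calcium dye fluorescence, Fluo-4 NW; Controls: per-plate positive and negative controls for Z′ factor.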
Each line names hits and unclear results; the compound was inactive in the other large screens.

Cc1[nH]c2ccccc2c1C(=O)C(=O)NCc1ccco1	none
Cc1ccc(N2C(=O)c3ccccc3C2C(=O)c2ccc(C)c(C)c2O)cc1 (configuration not stated)	RGS4 act -7
CCOC(=O)c1sc2cc([N+](=O)[O-])cc(SCC(=O)OC)c2c1N	MrgX1 antag -5.72
CC(C)c1nnc(NC(=O)CCC(=O)NC2CC2)s1	none
Nc1cc(=O)[nH]c(SCc2cccc3ccccc23)n1	none
O=C(O)CCCn1cc(NC(=O)c2ccco2)cn1	none
CCOc1ccc(CN(C)C(=O)Cc2c[nH]c3ccccc23)cc1	none
CCC1=NN2C(=N)/C(=C\c3ccc(OCCOc4ccc(NC(C)=O)cc4)cc3)C(=O)N=C2S1	MrgX1 allo act 11
CCc1cc(=O)oc2cc(OC(=O)CN3C(=O)NC4(CCCC4)C3=O)ccc12	MrgX1 antag -6.9
CN(c1ccccc1)c1nc(N)c([N+](=O)[O-])c(Nc2ccccc2F)n1	none
Cn1cc(/C=C/C(=O)c2ccccc2)c2ccccc21	none
C=CCn1c(SCC(=O)c2cc(C)n(C(C)COC)c2C)nc2sc(C)c(C)c2c1=O (configuration not stated)	RGS4 act -7.5
O=C1c2ccccc2CSc2c(O)cccc21	none
COc1ccc(N2CC(C(=O)Nc3nnc(SCC(=O)NCc4ccco4)s3)CC2=O)cc1 (configuration not stated)	none
CC(C)(C)OC(=O)N1CCN(c2ccc(NC(=O)c3ccco3)cc2)CC1	none (no result: MrgX1 allo act, MrgX1 antag, MrgX1 agonist)
COC(=O)C1=NN(C(=O)c2ccccc2)C(O)(c2ccc([N+](=O)[O-])cc2)C1 (configuration not stated)	MrgX1 agonist 54
CCc1sc(N(C(=O)Cc2ccccc2)c2ccccc2)nc1-c1ccccc1	none
CCC(C)[C@H]1CNC(=S)N1CCc1cc(C(F)(F)F)cc(C(F)(F)F)c1 (some centres not stated)	MrgX1 antag -5.2
CCC1=NN(C(=O)c2ccc(Cl)cc2)C(O)(c2ccccc2)C1 (configuration not stated)	MrgX1 agonist 40
O=C(N/N=C\c1cc(Br)c(Br)o1)c1cncc(Br)c1	none
CCOC(=O)Nc1ccc2c(c1)N(C(=O)CCN(CC)CC)c1ccccc1CC2	none
Cc1cccc(C(=O)N2CCN=C2SCc2ccc([N+](=O)[O-])cc2)c1	RGS4 act -8.6
Cc1cc(C(=O)N/N=C/C=C/c2ccc(Br)cc2)n[nH]1	MrgX1 antag -5.6
CCOC(=O)c1ccc(N2Cc3ccccc3C2=N)cc1	RGS4 act -7.34
Cc1oc(-c2ccccc2Cl)nc1CN1CCCCC1c1cccnc1 (configuration not stated)	MrgX1 agonist 41
COc1ccccc1CCC(=O)OCC(=O)Nc1cccc(S(=O)(=O)N2CCCCC2)c1	MrgX1 antag -4.7
Cn1c(=O)c2c(nc(SCCN3CCCCC3)n2Cc2ccc(Cl)cc2)n(C)c1=O	RGS4 act -6.97
O=C(c1ccc(Cl)nc1)c1cccs1	none
O=[N+]([O-])c1ccccc1S(=O)(=O)NC1CCCC1	none
O=C(CSc1nnc(CCc2ccccc2)n1-c1ccc(Cl)cc1)NCc1ccccc1	MrgX1 antag -4.8
CCOC(=O)C(=Cc1ccc(Br)cc1)C(=O)OCC	none
COc1ccccc1CNC(=O)C(=O)NCC1OCCCN1S(=O)(=O)c1cccs1 (configuration not stated)	none
COc1cc(C(=O)N/N=C/c2ccc(OC(=O)c3ccccc3Cl)c(OC)c2)ccc1O	RGS4 act -9.9, MrgX1 antag -4.6
CC1Cc2ccccc2N1C(=O)CCn1cccn1 (configuration not stated)	none
C[C@H](O)[C@H](O)[C@H]1CNc2nc(N)[nH]c(=O)c2N1	MrgX1 antag -5.4
CCc1c(O)nc(SCC(=O)Nc2ccc(OC)cc2)n(C2CCCCC2)c1=O	none
O=C(COc1ccccc1)N1CCN(c2nnc(-c3ccccc3)c3ccccc23)CC1	none
CCN(CC)c1ccc(C=C2C(=O)OC(c3ccccc3)OC2=O)cc1 (configuration not stated)	MrgX1 agonist 27
COc1ccccc1N1CCN(C(=O)CSc2nc3ccccc3nc2N2CCCCC2)CC1	none
CCN(C(=O)COC(=O)c1nc2nc(C)cc(C)n2n1)C1CCS(=O)(=O)C1 (configuration not stated)	none
CSc1ccc(CN(C)C(=O)C(Cc2ccccc2)NC(=O)c2ccccc2)cc1 (configuration not stated)	RGS4 act -7.35
CC(=O)c1sc(NC(=O)c2ccc(Cn3cc(Br)cn3)o2)nc1C	MrgX1 allo act 6.5
COc1cc(CNC(C)c2ccccc2)cc(Br)c1OCc1ccc(F)cc1 (configuration not stated)	RGS4 act -8.5
COc1cc(C(=O)Nc2nnc(C(F)(F)F)s2)c([N+](=O)[O-])cc1OC	MrgX1 antag -6.4
CCOC(=O)C1CCN(C(=O)Nc2ccc3nc(-c4ccco4)c(-c4ccco4)nc3c2)CC1	MrgX1 antag -4.99
CCOC(=O)c1c(C)nc2c(c1-c1cc(OC)ccc1OC)C(=O)c1ccccc1-2	none
CCc1nnc(NC(=O)CC23CC4CC(CC(Br)(C4)C2)C3)s1	none
N[C@@H](Cc1ccccc1)C(=O)N1CCC(C(=O)NCC(=O)NCC(=O)O)CC1	none
C=CCN1CC(O)=C(c2nc3ccccc3[nH]2)C1=N	none
CC1CC(N(C(=O)c2ccco2)c2ccccc2)c2ccccc2N1 (configuration not stated)	MrgX1 allo act 6.5
CCOC(=O)CSc1nc(N)c(C#N)c(-c2ccc(OC)cc2)c1C#N	MrgX1 antag -5.8
C#CCOCCOCCOCCNc1nc(N2CCN(C(=O)[C@H](C)n3cc(CCCN=C(N)N)nn3)CC2)nc(N2CCN(C(=O)[C@H](C)n3cc(CCCN=C(N)N)nn3)CC2)n1	MrgX1 allo act 8.4
COc1ccc(CCn2nc(C)c([N+](=O)[O-])c2C)cc1	MrgX1 antag -6.5
Cc1ccc(N2CC(C(=O)Nc3ccc(S(=O)(=O)Nc4ncccn4)cc3)CC2=O)cc1C (configuration not stated)	none
COc1ccc(C(=O)COC(=O)c2cc(S(=O)(=O)NCc3ccccc3)ccc2O)cc1	MrgX1 agonist 26
COc1ccc(C(=O)N2CCc3ccc(NC(=O)c4ccccn4)cc3C2)cc1F	none (no result: MrgX1 allo act, MrgX1 antag, MrgX1 agonist)
COC(=O)C1=C(C)NC(C)=C(C(=O)OCC(C)C)C1c1ccccc1[N+](=O)[O-] (configuration not stated)	MrgX1 agonist 31
COC(=O)c1cc2occc2n1Cc1nc(-c2ccc(Cl)cc2)oc1C	RGS4 act -7.2
CCC1=NN(C(=O)c2ccc(Cl)cc2)C(O)(c2ccc(C)cc2)C1 (configuration not stated)	MrgX1 allo act 7.3
C#CCOCCOCCOCCNc1nc(N2CCN(C(=O)CCCCCCCCCCNC(=O)Cn3cc(CCCCCN)nn3)CC2)nc(N2CCN(C(=O)CCCCCCCCCCNC(=O)[C@H]([C@@H](C)CC)n3cc(CCCCN=C(N)N)nn3)CC2)n1	MrgX1 agonist 116 (no result: RGS4 inh, RGS4 act)
O=C(Cc1ccccc1)N1CCN=C1SCc1cccc([N+](=O)[O-])c1	none
c1ccc(CN2CCC(N3CCN(Cc4ccc5c(c4)OCO5)CC3)CC2)cc1	none
